Test results from ChEMBL document CHEMBL1139241, “Structure-activity relationship studies of a new series of imidazo[2,1-f]purinones as potent and selective A(3) adenosine receptor antagonists” (Bioorg Med Chem, 2008).
pIC50, pKi: −log10 of the molar value.

molecular target: Adenosine receptor A2a (Homo sapiens, UniProt P29274); test: Displacement of [3H]ZM241385 from human cloned adenosine A2A receptor expressed in CHO cells; type: cell-based
Sequence (P29274 whole entry): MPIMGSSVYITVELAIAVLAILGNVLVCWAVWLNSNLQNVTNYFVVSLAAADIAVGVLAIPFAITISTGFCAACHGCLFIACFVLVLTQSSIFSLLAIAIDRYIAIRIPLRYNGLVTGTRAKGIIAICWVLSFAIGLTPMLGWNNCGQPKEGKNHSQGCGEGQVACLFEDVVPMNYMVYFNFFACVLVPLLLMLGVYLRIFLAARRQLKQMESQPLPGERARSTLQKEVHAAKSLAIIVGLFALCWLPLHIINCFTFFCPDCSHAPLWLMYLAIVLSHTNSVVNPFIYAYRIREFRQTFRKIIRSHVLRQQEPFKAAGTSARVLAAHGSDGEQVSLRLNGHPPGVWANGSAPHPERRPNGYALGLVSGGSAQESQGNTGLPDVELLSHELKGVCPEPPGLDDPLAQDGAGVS

Row | Structure (SMILES) | pKi
1 | CCCn1c(=O)c2c(nc3[nH]c(C)cn32)n(Cc2ccncc2)c1=O | < 6.00
2 | C=CCn1c(=O)c2c(nc3[nH]c(C)cn32)n(Cc2ccccc2)c1=O | < 6.00
3 | Cc1cn2c(nc3c2c(=O)n(CCO)c(=O)n3Cc2ccccc2)[nH]1 | < 6.00
4 | Cc1cn2c(nc3c2c(=O)n(CCN(C)C)c(=O)n3Cc2ccccc2)[nH]1 | < 6.00
5 | CCn1c(C)cn2c3c(=O)[nH]c(=O)n(Cc4ccccc4)c3nc12 | < 6.00
6 | CCCn1c(=O)c2c(nc3[nH]c(C)cn32)n(Cc2cccnc2)c1=O | < 6.00
7 | CCCn1c(=O)c2c(nc3[nH]c(C)cn32)n(Cc2ccccn2)c1=O | < 6.00
8 | Cc1cn2c(nc3c2c(=O)n(CCCO)c(=O)n3Cc2ccccc2)[nH]1 | < 6.00
9 | CCOC(=O)Cn1c(=O)c2c(nc3[nH]c(C)cn32)n(Cc2ccccc2)c1=O | < 6.00
10 | CC(=O)Cn1c(=O)c2c(nc3[nH]c(C)cn32)n(Cc2ccccc2)c1=O | < 6.00
11 | Cn1c(=O)c2c(nc3[nH]c(-c4ccccc4)cn32)n(C)c1=O | < 6.00
12 | CCCn1c(=O)c2c(nc3n(CC)c(C)cn23)n(Cc2ccccc2)c1=O | < 6.00
13 | C#CCn1c(=O)c2c(nc3[nH]c(C)cn32)n(Cc2ccccc2)c1=O | < 6.00
14 | Cc1cn2c3c(=O)[nH]c(=O)n(Cc4ccccc4)c3nc2n1C(C)CO (stereo not given) | < 6.00
15 | Cc1cn2c(nc3c2c(=O)[nH]c(=O)n3Cc2ccccc2)[nH]1 | < 6.00

molecular target: T1, Adenosine receptor A2b (Homo sapiens, UniProt P29275); test: Antagonist activity at human cloned adenosine A2B cells expressed in CHO cells assessed as inhibition of NECA-stimulated cAMP production; type: functional, cell-based
T1 sequence (P29275 whole entry): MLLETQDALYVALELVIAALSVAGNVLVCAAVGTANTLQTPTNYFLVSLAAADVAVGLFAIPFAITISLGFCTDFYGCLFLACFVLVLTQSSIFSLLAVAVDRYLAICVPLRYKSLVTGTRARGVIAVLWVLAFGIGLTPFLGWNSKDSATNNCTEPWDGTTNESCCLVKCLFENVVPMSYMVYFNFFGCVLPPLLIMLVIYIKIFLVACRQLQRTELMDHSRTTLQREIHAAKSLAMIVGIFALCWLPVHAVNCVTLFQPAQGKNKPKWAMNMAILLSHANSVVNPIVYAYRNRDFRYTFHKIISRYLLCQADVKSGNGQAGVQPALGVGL
Procedure, shortened: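 CHO cells with human A2B receptor, trypsin-detached, 1×10^6 cells/assay, in buffered salt medium pH 7.4 with 2 IU/ml adenosine deaminase and Ro 20-1724, preincubated 10 min at 37 °C. Antagonism of 100 nM NECA-stimulated cAMP. Stopped with cold 6% TCA, ether-extracted, cAMP measured by [3H]cAMP competition protein binding. IC50 from sigmoid nonlinear regression, n = 4, mean ± SEM.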

Row | Structure (SMILES) | pIC50
16 | CCCn1c(=O)c2c(nc3[nH]c(-c4ccc(OC)cc4)cn32)n(Cc2ccccc2)c1=O | < 6.00
17 | CCCn1c(=O)c2c(nc3[nH]c(-c4ccc(-c5ccccc5)cc4)cn32)n(Cc2ccccc2)c1=O | < 6.00
18 | CCCn1c(=O)c2c(nc3n2CC(c2ccccc2)=C3)n(Cc2ccccc2)c1=O | < 6.00
19 | CCCn1c(=O)c2c(nc3[nH]c(-c4ccc(F)cc4)cn32)n(Cc2ccccc2)c1=O | < 6.00
20 | CCCn1c(=O)c2c(nc3[nH]c(-c4ccccc4)cn32)n(Cc2ccccc2)c1=O | < 6.00
21 | CCCn1c(=O)c2c(nc3[nH]c(C)cn32)n(Cc2ccncc2)c1=O | < 6.00
22 | C=CCn1c(=O)c2c(nc3[nH]c(C)cn32)n(Cc2ccccc2)c1=O | < 6.00
23 | Cc1cn2c(nc3c2c(=O)n(CCO)c(=O)n3Cc2ccccc2)[nH]1 | < 6.00
24 | Cc1cn2c(nc3c2c(=O)n(CCN(C)C)c(=O)n3Cc2ccccc2)[nH]1 | < 6.00
25 | CCn1c(C)cn2c3c(=O)[nH]c(=O)n(Cc4ccccc4)c3nc12 | < 6.00
26 | CCCn1c(=O)c2c(nc3[nH]c(C)cn32)n(Cc2cccnc2)c1=O | < 6.00
27 | CCCn1c(=O)c2c(nc3[nH]c(C)cn32)n(Cc2ccccn2)c1=O | < 6.00
28 | Cc1cn2c(nc3c2c(=O)n(CCCO)c(=O)n3Cc2ccccc2)[nH]1 | < 6.00
29 | CCOC(=O)Cn1c(=O)c2c(nc3[nH]c(C)cn32)n(Cc2ccccc2)c1=O | < 6.00
30 | CC(=O)Cn1c(=O)c2c(nc3[nH]c(C)cn32)n(Cc2ccccc2)c1=O | < 6.00
31 | Cn1c(=O)c2c(nc3[nH]c(-c4ccccc4)cn32)n(C)c1=O | < 6.00
32 | CCCn1c(=O)c2c(nc3n(CC)c(C)cn23)n(Cc2ccccc2)c1=O | < 6.00
33 | C#CCn1c(=O)c2c(nc3[nH]c(C)cn32)n(Cc2ccccc2)c1=O | < 6.00
34 | Cc1cn2c3c(=O)[nH]c(=O)n(Cc4ccccc4)c3nc2n1C(C)CO (stereo not given) | < 6.00
35 | Cc1cn2c(nc3c2c(=O)[nH]c(=O)n3Cc2ccccc2)[nH]1 | < 6.00

molecular target: T2, Adenosine receptor A3 (Homo sapiens, UniProt P0DMS8); test: Displacement of [3H]MRE3008F20 from human cloned adenosine A3 receptor expressed in CHO cells; type: cell-based
T2 sequence (P0DMS8 whole entry): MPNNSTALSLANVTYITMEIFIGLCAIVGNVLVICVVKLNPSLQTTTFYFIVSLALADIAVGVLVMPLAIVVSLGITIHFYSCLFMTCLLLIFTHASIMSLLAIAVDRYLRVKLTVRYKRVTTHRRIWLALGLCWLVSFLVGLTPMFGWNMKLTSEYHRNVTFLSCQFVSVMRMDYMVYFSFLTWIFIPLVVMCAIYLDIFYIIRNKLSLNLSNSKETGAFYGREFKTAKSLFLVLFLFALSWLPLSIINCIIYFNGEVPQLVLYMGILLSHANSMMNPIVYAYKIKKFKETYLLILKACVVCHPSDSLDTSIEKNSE

Row | Structure (SMILES) | pKi
36 | CCCn1c(=O)c2c(nc3[nH]c(C)cn32)n(Cc2ccncc2)c1=O | 6.85
37 | C=CCn1c(=O)c2c(nc3[nH]c(C)cn32)n(Cc2ccccc2)c1=O | 8.29
38 | Cc1cn2c(nc3c2c(=O)n(CCO)c(=O)n3Cc2ccccc2)[nH]1 | 7.42
39 | Cc1cn2c(nc3c2c(=O)n(CCN(C)C)c(=O)n3Cc2ccccc2)[nH]1 | 7.01
40 | CCn1c(C)cn2c3c(=O)[nH]c(=O)n(Cc4ccccc4)c3nc12 | < 6.00
41 | CCCn1c(=O)c2c(nc3[nH]c(C)cn32)n(Cc2cccnc2)c1=O | 7.24
42 | CCCn1c(=O)c2c(nc3[nH]c(C)cn32)n(Cc2ccccn2)c1=O | 7.47
43 | Cc1cn2c(nc3c2c(=O)n(CCCO)c(=O)n3Cc2ccccc2)[nH]1 | 6.96
44 | CCOC(=O)Cn1c(=O)c2c(nc3[nH]c(C)cn32)n(Cc2ccccc2)c1=O | 7.70
45 | CC(=O)Cn1c(=O)c2c(nc3[nH]c(C)cn32)n(Cc2ccccc2)c1=O | 6.74
46 | Cn1c(=O)c2c(nc3[nH]c(-c4ccccc4)cn32)n(C)c1=O | < 6.00
47 | CCCn1c(=O)c2c(nc3n(CC)c(C)cn23)n(Cc2ccccc2)c1=O | 6.70
48 | C#CCn1c(=O)c2c(nc3[nH]c(C)cn32)n(Cc2ccccc2)c1=O | 7.82
49 | Cc1cn2c3c(=O)[nH]c(=O)n(Cc4ccccc4)c3nc2n1C(C)CO (stereo not given) | < 6.00
50 | Cc1cn2c(nc3c2c(=O)[nH]c(=O)n3Cc2ccccc2)[nH]1 | 6.83

molecular target: T3, Adenosine receptor A1 (Homo sapiens, UniProt P30542); test: Displacement of [3H]DPCPX from human cloned adenosine A1 receptor expressed in CHO cells; type: cell-based
T3 sequence (P30542 whole entry): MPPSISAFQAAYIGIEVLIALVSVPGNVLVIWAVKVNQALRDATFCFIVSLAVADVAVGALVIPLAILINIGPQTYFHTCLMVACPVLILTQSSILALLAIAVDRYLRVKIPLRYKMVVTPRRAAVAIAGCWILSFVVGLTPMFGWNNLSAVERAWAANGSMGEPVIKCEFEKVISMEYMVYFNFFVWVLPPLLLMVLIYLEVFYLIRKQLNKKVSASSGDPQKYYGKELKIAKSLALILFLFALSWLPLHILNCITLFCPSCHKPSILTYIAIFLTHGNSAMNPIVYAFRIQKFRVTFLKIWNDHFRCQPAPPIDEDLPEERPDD

Row | Structure (SMILES) | pKi
51 | CCCn1c(=O)c2c(nc3[nH]c(C)cn32)n(Cc2ccncc2)c1=O | < 6.00
52 | C=CCn1c(=O)c2c(nc3[nH]c(C)cn32)n(Cc2ccccc2)c1=O | < 6.00
53 | Cc1cn2c(nc3c2c(=O)n(CCO)c(=O)n3Cc2ccccc2)[nH]1 | < 6.00
54 | Cc1cn2c(nc3c2c(=O)n(CCN(C)C)c(=O)n3Cc2ccccc2)[nH]1 | < 6.00
55 | CCn1c(C)cn2c3c(=O)[nH]c(=O)n(Cc4ccccc4)c3nc12 | < 6.00
56 | CCCn1c(=O)c2c(nc3[nH]c(C)cn32)n(Cc2cccnc2)c1=O | < 6.00
57 | CCCn1c(=O)c2c(nc3[nH]c(C)cn32)n(Cc2ccccn2)c1=O | < 6.00
58 | Cc1cn2c(nc3c2c(=O)n(CCCO)c(=O)n3Cc2ccccc2)[nH]1 | < 6.00
59 | CCOC(=O)Cn1c(=O)c2c(nc3[nH]c(C)cn32)n(Cc2ccccc2)c1=O | < 6.00
60 | CC(=O)Cn1c(=O)c2c(nc3[nH]c(C)cn32)n(Cc2ccccc2)c1=O | < 6.00
61 | Cn1c(=O)c2c(nc3[nH]c(-c4ccccc4)cn32)n(C)c1=O | < 6.00
62 | CCCn1c(=O)c2c(nc3n(CC)c(C)cn23)n(Cc2ccccc2)c1=O | < 6.00
63 | C#CCn1c(=O)c2c(nc3[nH]c(C)cn32)n(Cc2ccccc2)c1=O | < 6.00
64 | Cc1cn2c3c(=O)[nH]c(=O)n(Cc4ccccc4)c3nc2n1C(C)CO (stereo not given) | < 6.00
65 | Cc1cn2c(nc3c2c(=O)[nH]c(=O)n3Cc2ccccc2)[nH]1 | < 6.00
